Test results reported in article PMC10171401 (Nature methods, 2022).
Where two headings read alike, the source gives them in different places.

How the values were obtained:
[1] = system: cAMP in L23 pyramidal neurons; test: In vivo 2pFLIM of tonic cAMP in L23 pyramidal neurons of awake head-fixed mice; set-up: species or system mouse; conditions: for effect on cAMP in neuronal dendrites / effect on cAMP in neuronal somas: intraperitoneal, yohimbine 5 mg/kg, propranolol 25 mg/kg
In short: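 Awake, head-fixed mice carried cAMPFIRE-L in L2/3 somatosensory neurons, introduced by in utero electroporation at E15.5, and were imaged by 2pFLIM through a cranial window fitted at P30–60. Isoflurane (1.5%) was given by nose cone; other drugs were given i.p., including morphine at 25 mg/kg. Lifetime was taken as mean photon emission time from soma and dendrite ROIs. Data are mean ± s.e.m.; paired two-tailed t-test.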

cAMP in L23 neurons = test: In vivo 2pFLIM of cAMP responses to enforced running in L23 neurons; set-up: species or system mouse; conditions: intraperitoneal injection; cAMPFIRE-L
In short: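 cAMPFIRE-L was expressed in L2/3 somatosensory pyramidal neurons by in utero electroporation of C57BL/6 embryos at E15.5. Plasmid (~2–3 μg/μL, 1 μL) went into the lateral ventricle, followed by five 100-ms pulses at 35 V, 1 Hz. A cranial window was fitted at P30–60 with two weeks' recovery. Awake head-fixed mice on a treadmill (rotary-encoder velocity) were imaged by 2pFLIM of running-evoked responses before and after i.p. drug.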

cAMP [2] = test: 2pFLIM response to norepinephrine in CA1 neurons in cultured hippocampal slices; format: cell-based, rat
In short: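 Rat hippocampal slices (400 μm, P6–7 pups of both sexes) were cultured at 35°C in 5% CO2 and imaged 2–3 days after transfection in carbogen-gassed aCSF with 4 mM CaCl2 and 4 mM MgCl2. CA1 neurons expressing cAMPFIRE-M received 0.1 μM norepinephrine with or without 1 μM propranolol, followed by wash. cAMPFIRE-L and its R279E mutant received 1 μM norepinephrine. Data are mean ± s.e.m. over cells.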

cAMP [3] = format: cell-based, human; conditions: propranolol 1 μM; HEK cells
In short: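 HEK-293 cells were grown in MEM with 10% FBS at 37°C in 5% CO2, plated on poly-D-lysine coverslips and transfected by Lipofectamine-2000 (0.5–3 μg plasmid per dish). Cells were given norepinephrine, then 25 μM forskolin plus 50 μM IBMX. CFP/YFP ratios were computed after per-channel background subtraction and normalized to the forskolin/IBMX response. Concentration-response curves were fitted with the Hill equation.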

| SMILES | effect on cAMP in neuronal dendrites ([1]; cAMPFIRE-L) | effect on cAMP in neuronal somas ([1]; cAMPFIRE-L) | effect on negative cAMP responses to enforced running (cAMP in L23 neurons) | effect on positive cAMP responses to enforced running (cAMP in L23 neurons) | effect on cAMP levels in neuronal somas ([1]; 1.5% inhaled, measured using cAMPFIRE-L) | time to plateau of cAMP decrease post administration ([1]; morphine 25 mg/kg) | effect on cAMP activity in L23 neurons ([1]; morphine 25 mg/kg, cAMPFIRE-L) | effect on sensor response to norepinephrine (cAMP [2]) | effect on sensor response to norepinephrine (cAMP [3]) |
| --- | --- | --- | --- | --- | --- | --- | --- | --- | --- |
| COC(=O)[C@@H]1[C@H]2C[C@H]3c4[nH]c5ccccc5c4CCN3C[C@@H]2CC[C@@H]1O [yohimbine] | increased | little effect | significantly attenuated | increased | – | – | – | – | – |
| FC(F)OC(Cl)C(F)(F)F (stereo not shown) [Isoflurane, isoflurane] | – | – | – | – | significantly reduced | – | – | – | – |
| CN1CC[C@]23c4c5ccc(O)c4O[C@H]2[C@@H](O)C=C[C@H]3[C@H]1C5 [Morphine, morphine] | – | – | – | – | – | ~ 40 minutes | decreased | – | – |
| CC(C)NCC(O)COc1cccc2ccccc12 (stereo not shown) [propranolol] | decreased | decreased | reduced | did not affect | – | – | – | blocked | blocked |
